Source: PubChem BioAssay (several laboratories)
This is a sample that favours compounds with a hit; in the whole collection about 1.8% have one here.
iPSC survival up – enhancers of human iPSC single-cell survival | AID 602274 | survival enhancement, % at 20 µM | hiPSC single-cell survival, ATPlite luminescence; 100% = ROCK inhibitor wells, 0% = DMSO | 360,000 tested, 0.044% active; in the data active means survival enhancement above about 18%;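 further: cells exposed to compounds for 16 hours before the ATP read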
MT1-MMP act inh – blocks activation of human MT1-MMP | P50281 | HT1080 RFP-PRO-GFP cells, GFP/RFP ratio fluorescence, overnight; percent of plate control window, DMSO zero | GFP/RFP ratio change, % at 20 µM | 360,000 tested, 0.061% active | AID 651647;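 active means GFP/RFP ratio change of at least 30% with cell ATP level not reduced by more than half and red fluorescence within 50% of control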
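Read-out: GFP/RFP fluorescence ratio; Test system: RFP-PRO-GFP reporter HT1080 cells; Compound dosing: single-point 20 µM compound, 1% DMSO; Times: overnight compound exposure at 37 °C.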
TbMetRS inhib – Trypanosoma brucei MetRS inhibition. 360,000 tested, 0.4% active. inhibition, % at 11.9 µM. purified T. brucei MetRS, ATP depletion, Kinase-Glo luminescence;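 active means inhibition above a per-plate cutoff of the control wells' mean inhibition plus 3 SD, cut at about 5.5% in these data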;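 further: 0% = DMSO wells median and 100% = median of wells with control inhibitor compound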
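Dosing: 11.9 µM single point; system: parasite MetRS enzyme; technique: luminescence of leftover ATP; times: 15 min enzyme-compound preincubation, 2 h reaction, 10 min detection, 25 °C; replicates: each compound tested once; read-out basis: percent inhibition relative to median high and low control wells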
eLon inh – inhibits E. coli Lon protease; purified E. coli Lon protease, fluorescence polarization; inhibition, % at 7.94 µM; 360,000 tested, 0.42% active; AID 602123; P0A9M0; in the data active means inhibition above about 13%, passing the limit was not always enough;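 further: 0% = enzyme with probe and DMSO and 100% = no enzyme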
Target sequence (P0A9M0 whole entry, looked up): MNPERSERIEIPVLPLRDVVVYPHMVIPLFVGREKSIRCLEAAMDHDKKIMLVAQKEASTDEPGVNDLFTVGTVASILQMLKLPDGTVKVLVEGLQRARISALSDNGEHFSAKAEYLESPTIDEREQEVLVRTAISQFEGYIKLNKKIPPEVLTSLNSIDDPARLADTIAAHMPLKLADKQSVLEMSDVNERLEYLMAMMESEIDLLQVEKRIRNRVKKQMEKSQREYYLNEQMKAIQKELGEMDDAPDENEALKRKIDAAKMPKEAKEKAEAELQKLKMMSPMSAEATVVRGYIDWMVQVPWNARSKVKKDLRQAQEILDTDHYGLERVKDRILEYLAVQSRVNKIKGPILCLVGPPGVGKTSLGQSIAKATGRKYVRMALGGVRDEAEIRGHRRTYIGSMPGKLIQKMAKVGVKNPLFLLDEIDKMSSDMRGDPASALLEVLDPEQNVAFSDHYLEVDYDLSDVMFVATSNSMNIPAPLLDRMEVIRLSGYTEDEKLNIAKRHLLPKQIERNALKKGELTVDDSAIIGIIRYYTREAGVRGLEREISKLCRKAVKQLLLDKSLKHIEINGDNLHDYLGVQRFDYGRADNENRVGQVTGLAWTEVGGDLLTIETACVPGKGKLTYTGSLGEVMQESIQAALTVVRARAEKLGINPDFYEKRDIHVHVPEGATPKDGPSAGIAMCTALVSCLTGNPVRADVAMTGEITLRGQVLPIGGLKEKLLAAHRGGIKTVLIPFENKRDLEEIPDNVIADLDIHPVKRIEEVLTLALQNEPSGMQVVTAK
SKN-1 inh – C. elegans SKN-1 inhibition | C. elegans VP596 Pgst-4::GFP/RFP ratio, acrylamide-induced, 24 h | inhibition, % at 21.8 µM | 360,000 tested, 0.49% active | AID 624304;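 active means interference check ratio from 0.5 to 1.5 plus GFP to RFP signal ratio inhibition reaching or exceeding a fixed threshold, cut at about 30% in these data, passing the limit was not always enough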
PREPL inh – inhibits the human prolyl oligopeptidase-like enzyme; Q4J6C6; recombinant PREPL, fluorescence polarization activity-based probe; inhibition, % at 5.96 µM; 320,000 tested, 0.68% active; in the data active means inhibition above about 43%;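 further: 0% = enzyme with DMSO and 100% = wells lacking enzyme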
Starred values were filed as active, the others as inactive; nt = no result shown.

SMILES | iPSC survival up | MT1-MMP act inh | TbMetRS inhib | eLon inh | SKN-1 inh | PREPL inh
O=c1oc(-c2ccco2)nc2sc3c(c12)CCCC3 | -1 | 0 | -1 | 3 | 15 | 72*
COc1ccc(OCCN(C)C(=O)c2cccc(S(=O)(=O)N(C)c3ccccc3)c2)cc1 | 1 | 3 | 0 | 0 | 37* | 16
CS(=O)(=O)N(Cc1cc2ccccc2[nH]c1=O)C1CCCCC1 | 27* | -11 | 0 | -10 | 7 | 13
Cc1ccc(NC(=S)N2CCN(S(=O)(=O)c3ccc(C)cc3)CC2)cc1 | -1 | 2 | 0 | -1 | 10 | nt
CCCN1C(=O)c2ccc(C(=O)Nc3nccs3)cc2C1=O | 0 | 3 | -1 | 5 | -39 | 6
COc1cc(CNC(C)c2ccccc2)cc(Br)c1OCc1ccc(F)cc1 (centres undefined) | 0 | -7 | -1 | 3 | 66* | -19
O=c1[nH]c(CSc2nnc(-c3ccccc3)n2-c2ccccc2)nc2ccccc12 | 1 | 0 | -1 | -6 | 10 | 7
COc1cccc(-c2noc(-c3cccnc3)n2)c1 | -2 | -5 | 0 | 3 | 8 | 4
O=C(NCCS(=O)(=O)N1CCN(c2ccc(F)cc2)CC1)C12CC3CC(CC(C3)C1)C2 | 0 | 1 | 0 | -1 | -6 | 12
COC(=O)c1cc2sccc2n1Cc1ccc(C)cc1 | -2 | -8 | -1 | -4 | 38* | 3
CCOc1ccc(-n2nnnc2SCC(=O)NNC(=O)c2ccco2)cc1 | 18 | 1 | 0 | 0 | 3 | -3
CN(C)c1ccc(CNc2nc3ccccc3n2C)cc1 | -3 | 2 | 0 | -11 | 12 | nt
Cc1cc(C)[n+](C)n1CC(O)Cn1c2ccccc2c2ccccc21 (centres undefined) | -3 | 1 | -1 | 2 | 4 | -2
COc1ccc(-c2nn(CC(=O)Nc3ccc(Cl)c(Cl)c3)c(=O)c3ccccc23)cc1 | -2 | 0 | 0 | -10 | 39* | -25
O=C(COC(=O)/C=C/c1ccccc1[N+](=O)[O-])Nc1ccc(S(=O)(=O)N2CCOCC2)cc1 | -2 | 1 | 0 | 5 | 10 | 19
CC(CSc1nnnn1-c1ccccc1)Cn1c(N2CCCC2)nc2c1c(=O)[nH]c(=O)n2C (centres undefined) | 3 | -9 | 0 | -2 | 6 | 46*
CNC(=O)c1ccc(-c2sc3nc(N4CCOCC4)c4c(c3c2N)CC(C)(C)OC4)o1 | -1 | 16 | 0 | -5 | 2 | 14
C/C(=N\OCC(=O)OCC(=O)N(Cc1ccccc1)C(C)(C)C)c1ccc2c(c1)OCO2 | 0 | 7 | -1 | 6 | 0 | 6
CN1CCN(/N=C/c2ccc(-c3ccccc3)cc2)CC1 | -2 | -3 | 0 | -1 | 79* | -5
CC(=O)N1CCN(CC(O)COc2ccc(S(=O)(=O)N3CCOCC3)cc2)CC1 (centres undefined) | 0 | 3 | 0 | 5 | 18 | 19
COc1ccc(N2CCN(c3nc4c(c(=O)[nH]c(=O)n4C)n3Cc3cccc(C)c3)CC2)cc1 | 4 | -7 | -1 | -2 | -7 | 51*
CCC(CC)=N/N=C/c1c(O)n(CC)c2cc(C3=NNC(=O)CC3)ccc12 | 1 | 0 | -1 | -3 | 19 | 4
CC(C)NC(=O)c1ccc2c(c1)S(=O)(=O)c1ccccc1C2=O | 20* | 0 | -1 | -1 | -4 | -5
CCOC(=O)c1cc(OC)c2cccc(CN3CCCC(C)(C(=O)NCCOC)C3)c2c1 (centres undefined) | -2 | 0 | 0 | -2 | -10 | nt
O=C(CSc1nnc(COc2ccccc2)n1-c1ccccc1)c1cccs1 | 4 | -3 | 0 | 9 | 5 | -2
SMILES | iPSC survival up | MT1-MMP act inh | TbMetRS inhib | eLon inh | SKN-1 inh | PREPL inh
CCN(c1ccccc1)S(=O)(=O)c1cccc(C(=O)N2CCN(S(=O)(=O)c3ccccc3)CC2)c1 | 0 | -7 | 0 | 1 | 2 | 12
COc1cccc(-c2noc(-c3cccs3)n2)c1 | -2 | -1 | 0 | -2 | 91* | -4
O=C(/C=C/c1ccccc1)Nn1cnnc1 | 0 | 1 | -1 | -5 | 35* | 4
C/C(=N/NC(=O)CCc1c(C)n[nH]c1C)c1cccc([N+](=O)[O-])c1 | 0 | 3 | 0 | 5 | 0 | 0
CCN(CCCNC(=O)CC(C(=O)N1CCc2ccccc21)n1ccnc1)c1cccc(C)c1 (centres undefined) | 0 | -1 | 0 | 3 | 38* | 26
COc1ccccc1-n1cc([C@@H]2C[C@H]3CN(c4ccccc4)C(=O)[C@]34CCCN24)cn1 | -1 | -29 | 0 | -31 | 40* | -27
CCCCNC(=O)CC(C(=O)N1CCc2ccccc21)n1ccnc1 (centres undefined) | -2 | nt | -1 | 2 | -34 | 7
COc1ccc(S(=O)(=O)N2CCN(C)CC2c2ccccc2)cc1OC (centres undefined) | 0 | -1 | 0 | 2 | 11 | nt
Cn1ccsc1=NC(=O)c1ccc(OC(F)(F)F)cc1 | 0 | -4 | -1 | -4 | 51* | -2
COc1cc(/C=C2\SC(=S)N(N(C)c3ccccc3)C2=O)ccc1O | 1 | 15 | 0 | -35 | 12 | -32
O=C(N/N=C/c1ccc(O)cc1)c1ccncc1 | 0 | -3 | 0 | -10 | -1 | 0
CCOc1ccc(NC(=S)NCc2nc3ccccc3[nH]2)cc1 | 2 | 2 | 4 | -10 | 2 | -3
CCc1nc2ccccc2c(C(=O)OCC(=O)N(CCOC)c2c(N)n(Cc3ccccc3)c(=O)[nH]c2=O)c1C | 0 | -18 | 0 | 0 | 41* | nt
NC(=O)c1ccccc1NC(=O)/C=C/c1ccc(Cl)cc1 | -2 | -2 | -1 | -10 | 21 | 2
O=C(NC1CCCCC1)C(c1ccnc2ccccc12)N1CCc2ccccc2C1 (centres undefined) | 1 | -1 | 0 | -2 | -13 | nt
COc1c(O)cc2c(c1O)[C@@H]1O[C@H](CO)[C@@H](O)[C@H](O)[C@H]1OC2=O | 0 | 1 | 0 | 2 | -1 | 0
CC(=O)c1cccc(NC(=O)N2CCCC2C(=O)Nc2c(C)cccc2C)c1 (centres undefined) | 3 | -4 | 1 | 3 | 37* | 3
c1csc(-c2ccc3ccccc3n2)c1 | -2 | -5 | 0 | -5 | 43* | -9
